Source: ChEMBL document CHEMBL2417427, “High analgesic and anti-inflammatory in vivo activities of six new hybrids NSAIAs tetrahydropyran derivatives” (Bioorg Med Chem, 2013)
The source made the active and inactive calls. No cut-off for these calls is given here.

Assays:
[1] = Acute toxicity in po dosed Albino-Swiss mouse assessed as hyperactivity administered as single dose measured after 5 hrs until day 14; format: organism-based; conditions: in vivo
Summary of the method: (§1)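 Oral single dose given as a suspension in 5% ethyl acetate (5 mL/kg), in increasing doses up to 2000 mg/kg, following WHO and OECD guidelines. Animals were observed from 5 h after dosing, then daily until day 14, for disorientation, hyperactivity, piloerection and hyperventilation. LD50 was fitted by nonlinear regression of percent deaths versus dose. n = 6 per group.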

Mus musculus [2] = test: Toxicity in Albino-Swiss mouse assessed as forced motor activity at 10 mg/kg, po measured after 60 mins by rota-rod test; format: organism-based; set-up: dose 10 mg/kg, route oral; conditions: in vivo, 1 h
Summary of the method: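 Mice, 6 per group, trained twice the day before to stay 5 min on a rotating roller at 10 rev/min. Next day given 10 mg/kg p.o. (suspension in 5% ethyl acetate, 5 mL/kg) or vehicle, then placed on the roller 60 min later for 5 min. Read-out was number of falls; mean ± SD, ANOVA with Bonferroni.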

[3] = Acute toxicity in po dosed Albino-Swiss mouse assessed as hyperventilation administered as single dose measured after 5 hrs until day 14; format: organism-based; conditions: in vivo; summary of the method: as §1
Mus musculus [4] = test: Antinociceptive activity in po dosed Albino-Swiss mouse assessed as acetic acid-induced abdominal writhing compound administered 30 mins prior challenge measured over 30 mins post acetic acid challenge; format: functional; conditions: Abdomen
Summary of the method: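 Mice were dosed orally at 1, 5 and 10 mg/kg as a suspension in 5% ethyl acetate vehicle (5 mL/kg). Acetic acid 1.2% (v/v) was then given ip, and writhes (abdominal contraction, body stretching, hind-limb extension) were counted for 30 min from injection. n = 6 per group. ED50 (µmol/kg) was obtained by sigmoidal dose-response nonlinear regression.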

Mus musculus [5] = test: Toxicity in Albino-Swiss mouse assessed as spontaneous locomotor activity at 10 mg/kg, po measured after 60 mins by open-field test; format: organism-based; set-up: dose 10 mg/kg, route oral; conditions: in vivo, 1 h
Summary of the method: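 Oral dosing at 10 mg/kg (5% ethyl acetate suspension, 5 mL/kg) or vehicle, 6 mice per group. At 60 min each mouse was placed alone in a chamber with the floor divided into 50 squares of 5 × 5 cm. Squares walked during 5 min were counted; mean ± SD, ANOVA with Bonferroni.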

[6] = Acute toxicity in po dosed Albino-Swiss mouse assessed as disorientation administered as single dose measured after 5 hrs until day 14; format: organism-based; conditions: in vivo; summary of the method: as §1
Mus musculus [7] = test: Antinociceptive activity in Albino-Swiss mouse assessed as increase in thermal-stimulus induced tail flick latency at 10 mg/kg, po measured over 20 to 120 mins; format: functional, organism-based; set-up: dose 10 mg/kg
Summary of the method: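 Mice, 6 per group, dosed orally at 10 mg/kg as a suspension in 5% ethyl acetate vehicle (5 mL/kg). Light intensity set so baseline latency fell at 4–6 s; animals outside this range were excluded. Two pre-dose latencies averaged as baseline, then six readings at 20-min intervals. Reported as percentage increase over baseline per time point, or as AUC (trapezoid rule) over 20–120 min.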

[8] = Acute toxicity in po dosed Albino-Swiss mouse assessed as piloerection administered as single dose measured after 5 hrs until day 14; format: organism-based; conditions: in vivo; summary of the method: as §1
Mus musculus [9] = test: Ratio of diclofenac ED50 to compound ED50 for antinociceptive activity in po dosed Albino-Swiss mouse assessed as acetic acid-induced abdominal writhing compound administered 30 mins prior challenge measured over 30 mins post acetic acid challenge; format: functional, Abdomen

Compound | LD50 at 5 h [1] [mg/kg] | Activity (Mus musculus [2]) | LD50 at 5 h [3] [mg/kg] | ED50 (Mus musculus [4]) [µmol/kg] | Activity (Mus musculus [5]) | LD50 at 5 h [6] [mg/kg] | Activity (Mus musculus [7]) | LD50 at 5 h [8] [mg/kg] | Ratio ED50 (Mus musculus [9])
CC(C(=O)OC[C@@H]1C[C@H](Cl)C[C@H](c2cccc3ccccc23)O1)c1cccc(C(=O)c2ccccc2)c1 (mixture of isomers) | > 2000 | Non-toxic | > 2000 | 14 | Non-toxic | > 2000 | Active | > 2000 | –
COc1ccc2cc(C(C)C(=O)OC[C@@H]3C[C@H](Cl)C[C@H](c4cccc5ccccc45)O3)ccc2c1 (mixture of isomers) | > 2000 | Non-toxic | > 2000 | 4.6 | Non-toxic | > 2000 | Active | > 2000 | –
CC(C)Cc1ccc(C(C)C(=O)OC[C@@H]2C[C@H](Cl)C[C@H](c3cccc4ccccc34)O2)cc1 (mixture of isomers) | > 2000 | Non-toxic | > 2000 | 10.3 | Non-toxic | > 2000 | Active | > 2000 | –
O=C(Cc1ccccc1Nc1c(Cl)cccc1Cl)OC[C@@H]1C[C@H](Cl)C[C@H](c2cccc3ccccc23)O1 (racemic) | > 2000 | Non-toxic | > 2000 | 3.17 | Non-toxic | > 2000 | Active | > 2000 | >10
OC[C@@H]1C[C@H](Cl)C[C@H](c2cccc3ccccc23)O1 (racemic) | – | – | – | 28 | – | – | – | – | –
CC(=O)Oc1ccccc1C(=O)OC[C@@H]1C[C@H](Cl)C[C@H](c2cccc3ccccc23)O1 (racemic) | > 2000 | Non-toxic | > 2000 | 20.4 | Non-toxic | > 2000 | Active | > 2000 | –
COc1ccc2c(c1)c(CC(=O)OC[C@@H]1C[C@H](Cl)C[C@H](c3cccc4ccccc34)O1)c(C)n2C(=O)c1ccc(Cl)cc1 (racemic) | > 2000 | Non-toxic | > 2000 | 13.8 | Non-toxic | > 2000 | Active | > 2000 | –
CC(=O)Oc1ccccc1C(=O)O [ASPIRIN] | – | – | – | 44.2 | – | – | – | – | –
O=C(O)Cc1ccccc1Nc1c(Cl)cccc1Cl [DICLOFENAC POTASSIUM] | – | – | – | 32.5 | – | – | – | – | –
CC(C)Cc1ccc(C(C)C(=O)O)cc1 (stereo unspecified) [IBUPROFEN] | – | – | – | 60.3 | – | – | – | – | –
COc1ccc2c(c1)c(CC(=O)O)c(C)n2C(=O)c1ccc(Cl)cc1 [INDOMETHACIN] | – | – | – | 72.6 | – | – | – | – | –
CC(C(=O)O)c1cccc(C(=O)c2ccccc2)c1 (stereo unspecified) [KETOPROFEN] | – | – | – | 46.6 | – | – | – | – | –
COc1ccc2cc([C@H](C)C(=O)O)ccc2c1 [NAPROXEN] | – | – | – | 21.8 | – | – | – | – | –
